The source made the active and inactive calls. No cut-off for these calls is given here.
Key:
[1] = Inhibition of PP1
Outline: (§1)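 PP1 catalytic fragment acting on 32P-labeled phosphorylase a, which was made from rabbit muscle phosphorylase b with phosphorylase kinase. Duplicate reactions were started with substrate, run 10 min at room temperature and stopped with TCA. Released 32P measured by Cerenkov counting.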

[2] = biological target: Calcineurin PP2B (Rattus norvegicus); assay: Inhibition of PP2B
[3] = Inhibition of PP2A
Outline: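 Substrate: DARPP-32 pThr34, from rat DARPP-32 expressed in E. coli as a His-tag fusion and phosphorylated by PKA with γ-32P-ATP. Enzyme: PP2A trimer partially purified from rat brain. Duplicate reactions, 10 min at room temperature, stopped with TCA. Supernatant and pellet 32P counted by Cerenkov.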

[4] = biological target: Protein phosphatase 1A (Rattus norvegicus) (UniProt P20650); assay: Inhibition of PP2C alpha at 100 uM
Protein phosphatase 1A (Rattus norvegicus), sequence (P20650 whole entry, looked up): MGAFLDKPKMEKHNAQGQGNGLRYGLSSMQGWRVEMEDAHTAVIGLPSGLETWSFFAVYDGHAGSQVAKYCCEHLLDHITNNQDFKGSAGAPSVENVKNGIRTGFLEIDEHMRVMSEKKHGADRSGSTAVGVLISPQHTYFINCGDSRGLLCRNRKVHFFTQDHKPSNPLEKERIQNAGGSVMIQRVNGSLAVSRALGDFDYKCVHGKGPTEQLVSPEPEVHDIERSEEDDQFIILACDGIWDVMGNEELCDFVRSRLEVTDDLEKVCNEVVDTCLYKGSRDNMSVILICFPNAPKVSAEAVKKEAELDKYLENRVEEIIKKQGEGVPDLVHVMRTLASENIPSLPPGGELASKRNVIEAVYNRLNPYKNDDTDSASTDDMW

[5] = Inhibition of PP1 at 100 uM; outline: as §1
[6] = biological target: Protein phosphatase 1A (Rattus norvegicus) (UniProt P20650); assay: Inhibition of PP2C alpha

Work on `CC1(C)N=C(N)N=C(N)N1c1ccc(CCCCc2ccccc2)cc1` yielded an IC50 [1] of 50 µM, an IC50 [2] of 50 µM and an IC50 [3] of 50 µM.

For `Cc1cc(N)c2cc(NC(=O)Nc3ccc4nc(C)cc(N)c4c3)ccc2n1`, the inhibition [4] was over 30%, the Activity [5] was “Active” and the Activity [3] was “Active”.

Compound `Ic1ccc2c(c1)N(c1ccccc1)c1cc(Nc3ccc4nc5ccc(I)cc5[n+](-c5ccccc5)c4c3)ccc1N2` has an inhibition [4] of over 50%.

For `CCCCCCCCCCCC1N=C(N)N=C(N)N1c1cccc(Br)c1` (configuration not stated), the Activity [3] was “Active”.

For `C/N=C(N)/N=C(\N)Nc1cc2ccccc2c2ccccc12`, the inhibition [4] was over 50% and the IC50 [6] was 20 µM.

With `CC1Oc2cc3c(-c4c(O)cc(O)c5c(O)c6c(cc45)OC(C)C(C)C6=O)c(O)cc(O)c3c(O)c2C(=O)C1C` (configuration not stated) the Activity [3] was “Active”.

Work on `CC(C)CC(N)C(=O)Nc1ccc2ccccc2c1` (configuration not stated) yielded an inhibition [4] of over 30%.

— ChEMBL document CHEMBL1138185, “Discovery of protein phosphatase 2C inhibitors by virtual screening” (J Med Chem, 2006)
